Screening results from PubChem BioAssay.
rCAG RNA binder = binders of r(CAG) RNA repeats, primary screen, biochemical, fluorescence; r(CAG) RNA repeat, TO-PRO-1 dye displacement fluorescence; inhibition, % at 3 µM; actives 1.3% (n = 370,000); AID 651821, 2012;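 active means inhibition above the plate cutoff, the mean of all test compounds on that plate plus 3 SD, cut at about 35% in these data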;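 further: 0% = DMSO alone and 100% = 100 µM mitoxantrone as full dye displacement; higher means more dye released from RNA so lower well fluorescence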
PRMT1 inh = PRMT1 methyltransferase inhibitors, primary screen, biochemical, fluorescence polarization. AID 652257, 2013. recombinant PRMT1, activity-based probe fluorescence polarization. actives 1.3% (n = 370,000). Protein arginine N-methyltransferase 1 (Homo sapiens), Q99873. inhibition, % at 2.79 µM;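 active means inhibition above about 21% made by adding two undisclosed values, limit read from the data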
Target sequence (Q99873 whole entry, looked up): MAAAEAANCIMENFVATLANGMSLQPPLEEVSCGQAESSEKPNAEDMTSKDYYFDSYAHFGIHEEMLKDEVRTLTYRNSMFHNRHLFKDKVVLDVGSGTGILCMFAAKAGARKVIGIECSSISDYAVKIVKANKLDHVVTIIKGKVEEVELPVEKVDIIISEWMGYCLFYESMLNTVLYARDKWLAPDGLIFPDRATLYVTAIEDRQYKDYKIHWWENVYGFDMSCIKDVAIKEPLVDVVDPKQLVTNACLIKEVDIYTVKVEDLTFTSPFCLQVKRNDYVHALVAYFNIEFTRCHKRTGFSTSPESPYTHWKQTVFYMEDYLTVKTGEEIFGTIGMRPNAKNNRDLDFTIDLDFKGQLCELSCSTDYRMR
HTRA1 inhibitor = HTRA1 serine protease inhibitors, primary screen, biochemical, fluorescence polarization, HTS. recombinant HTRA1, FP-rhodamine activity-based probe. inhibition, % at 5.96 µM. actives 0.5% (n = 340,000). Q92743; in the data active means inhibition above about 36%;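 further: 0% = enzyme with DMSO and 100% = wells lacking enzyme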
TCR-CD3 inh = inhibitors of human TCR-CD3 interaction, primary screen, biochemical, fluorescence, TAMRA-labeled TCR probe; actives 0.37% (n = 360,000); inhibition, % at 9.4 µM; in the data active means inhibition above about 19%;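 further: recombinant mutant TCR 2C K166C tagged with TAMRA read by polarization; 0% = receptor in buffer alone and 100% = receptor with positive control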
SIAE primary = human SIAE inhibitors, primary screen, biochemical, fluorescence polarization, FP-Rh probe, 1536-well HTS. SIAE FP-Rh probe binding. inhibition, % at 9.66 µM. actives 0.69% (n = 370,000). Sialate O-acetylesterase (Homo sapiens), Q9HAT2. AID 1053197, 2014;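 active means inhibition above a cutoff: mean of compounds within the control limits plus 3 SD of those, cut at about 17% in these data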;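 further: 0% = plate median of compound wells and 100% = probe without SIAE protein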
ABHD4 inh = ABHD4 inhibitors, primary screen, biochemical, fluorescence polarization, mouse | (Lyso)-N-acylphosphatidylethanolamine lipase (Mus musculus), Q8VD66 | purified mABHD4, FP-Rh probe fluorescence polarization | inhibition, % at 8.92 µM | actives 0.54% (n = 370,000) | AID 720543, 2013;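 active means inhibition exceeding the mean over every tested compound plus 3 SD, cut at about 30% in these data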;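 further: 0% = plate median of compound wells and 100% = S159A mutant with DMSO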
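system = mouse ABHD4 enzyme, wild type | medium = HEPES pH 7.0, NaCl, Pluronic buffer | also added = FP-Rh probe | incubation = Enzyme–compound pre-incubation 45 min, then probe 60 min, both 25 °C | technique = fluorescence polarization, excitation 525 nm, emission 598 nm, BODIPY TMR filters | controls = S159A mutant high control, sample median low control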
rCAG binder conf = small molecules binding CAG repeat RNA – biochemical, fluorescence, confirmation | shares compounds with rCAG RNA binder | r(CAG) RNA repeat, TO-PRO-1 dye displacement fluorescence | inhibition, % at 3 µM | actives 70% (n = 4,300);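 active means inhibition above a per-plate cutoff, the mean inhibition of sample wells plus 3 SD, cut at about 35% in these data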;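 further: loss of TO-PRO-1 fluorescence as compound displaces dye from 1x1 AA loop RNA; 0% = DMSO only wells and 100% = 100 µM mitoxantrone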
DNA CAG counter = displacement of TO-PRO-1 from CAG DNA duplex, counter-screen for rCAG RNA repeat binder project, biochemical, fluorescence, TO-PRO-1 dye, d(CAG) DNA oligo; shares compounds with rCAG RNA binder; d(CAG) DNA oligo TO-PRO-1 dye displacement; inhibition, % at 3 µM; actives 94% (n = 4,300); AID 652068, 2013;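 active means inhibition above its plate's cutoff, the mean test-well inhibition plus 3 SD, cut at about 4.8% in these data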;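 further: 0% = DNA dye mix with DMSO and 100% = 100 µM mitoxantrone; hits displace the dye from DNA and so lower well fluorescence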
Numbers without * were called inactive. Most compounds without a hit are left out; they make up all but 3.5% or so of the library.

For O=C(O)c1cccc(S(=O)(=O)Nc2ccc3oc(=O)sc3c2)c1 the results were rCAG RNA binder 42*, PRMT1 inh 85*, HTRA1 inhibitor 8, TCR-CD3 inh 4, SIAE primary 0, ABHD4 inh 18, rCAG binder conf 7 and DNA CAG counter 2.
For COc1ccccc1CN(C)C(=O)c1ccc2c(c1)NC(=O)CS2 the results were rCAG RNA binder 3, PRMT1 inh 2, HTRA1 inhibitor 2, TCR-CD3 inh -2, SIAE primary 1 and ABHD4 inh 2.
`CCCCCCC(=O)Nc1nc(C)c(-c2csc(Nc3cc(Cl)ccc3C)n2)s1` gave rCAG RNA binder 39*, PRMT1 inh 2, HTRA1 inhibitor -20, TCR-CD3 inh 0, SIAE primary 7, ABHD4 inh 6, rCAG binder conf 20 and DNA CAG counter 11*.
For CCCCNC(=O)COC(=O)c1c2c(nc3ccccc13)/C(=C/c1cccs1)CC2 the results were rCAG RNA binder 19, PRMT1 inh 2, HTRA1 inhibitor -32, TCR-CD3 inh 2, SIAE primary -4 and ABHD4 inh -14.
Screening O=C1C2CCCCC2C(=O)N1c1cccc(OS(=O)(=O)c2ccccc2)c1 (stereo not drawn) returned rCAG RNA binder -6, PRMT1 inh 1, HTRA1 inhibitor -3, TCR-CD3 inh 1, SIAE primary 9 and ABHD4 inh 4.
Screening CCC[C@H]1[C@@H](OC(=O)NCc2ccc(C)o2)CC[C@@]23CCCN2C(=O)CCC[C@@H]13 returned PRMT1 inh 13, SIAE primary -1 and ABHD4 inh 3.
Screening CCN(CC)C(=O)CSc1nnc([C@@H](NC(=O)OC(C)(C)C)C(C)C)o1 returned rCAG RNA binder -3, PRMT1 inh -2, HTRA1 inhibitor -6, TCR-CD3 inh 1, SIAE primary -2 and ABHD4 inh -2.
`Cc1ccc(S(=O)(=O)N2[C@@H](c3ccc(F)cc3)C(C(=O)O)=CC[C@H]2c2ccc3c(c2)OCO3)cc1` gave rCAG RNA binder 53*, PRMT1 inh 0, HTRA1 inhibitor -11, TCR-CD3 inh -2, SIAE primary -2, ABHD4 inh 12, rCAG binder conf 51* and DNA CAG counter 17*.
CCC(=O)NC(c1cccs1)c1cc([N+](=O)[O-])c2cccnc2c1O (stereo not drawn) was read as rCAG RNA binder 21, PRMT1 inh 3, HTRA1 inhibitor 30, TCR-CD3 inh -9, SIAE primary 7 and ABHD4 inh 9.
For O=S(=O)(Nc1cc(Cl)ccc1-n1cncn1)c1cc(Br)ccc1Br the results were rCAG RNA binder 57*, PRMT1 inh 1, HTRA1 inhibitor -8, TCR-CD3 inh 4, SIAE primary 1, ABHD4 inh -18, rCAG binder conf 56* and DNA CAG counter 21*.
Screening O=C(O)c1cc(S(=O)(=O)N2CCN(C(c3ccccc3)c3ccccc3)CC2)ccc1Cl returned rCAG RNA binder 55*, PRMT1 inh 0, HTRA1 inhibitor -18, TCR-CD3 inh 4, SIAE primary -6, ABHD4 inh 1, rCAG binder conf 49* and DNA CAG counter 17*.
For COc1ccc(CN2C(=O)CCCC2(C)c2nnnn2-c2ccc3c(c2)OCCO3)cc1 (stereo not drawn) the results were rCAG RNA binder 5, PRMT1 inh -3, SIAE primary -1 and ABHD4 inh -1.
`COC(=O)[C@]12C[C@H](CC(=O)N3CCOCC3)C(=O)N(CCc3ccc(OC)c(OC)c3)C1=C[C@H](COCc1ccccc1)O[C@@H]2C` gave rCAG RNA binder 3, PRMT1 inh -1, SIAE primary 2 and ABHD4 inh -2.
